Data on one molecule can be found in ChEMBL document CHEMBL4130487, “A pentanoic acid derivative targeting matrix metalloproteinase-2 (MMP-2) induces apoptosis in a chronic myeloid leukemia cell line” (Eur J Med Chem, 2017).

The structures appear in SMILES notation. The source made the active and inactive calls. No cut-off for these calls is given here.

For assay [1], the target named is Neutrophil collagenase (Homo sapiens, UniProt P22894). Kind of assay: Inhibition of recombinant human MMP8 (Phe99 to Gln269 residues) expressed in Escherichia coli using Ac-Pro-Leu-Gly-S-Leu-Leu-Gly-OEt as substrate after 1 hr measured at 1 min time interval for 30 mins by microplate photometric method. In a few lines: (§1)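 Commercial MMP kits; compound preincubated with enzyme before chromogenic substrate was added. Reactions at 37 °C for 1 h, with at least six inhibitor concentrations in triplicate. Absorbance at 410 nm read every 1 min for 30 min. NNGH used as reference inhibitor. IC50 taken from semi-logarithmic dose-response plots.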

The target of assay [2] is T1, Interstitial collagenase (Homo sapiens, UniProt P03956).
T1 sequence (P03956 whole entry): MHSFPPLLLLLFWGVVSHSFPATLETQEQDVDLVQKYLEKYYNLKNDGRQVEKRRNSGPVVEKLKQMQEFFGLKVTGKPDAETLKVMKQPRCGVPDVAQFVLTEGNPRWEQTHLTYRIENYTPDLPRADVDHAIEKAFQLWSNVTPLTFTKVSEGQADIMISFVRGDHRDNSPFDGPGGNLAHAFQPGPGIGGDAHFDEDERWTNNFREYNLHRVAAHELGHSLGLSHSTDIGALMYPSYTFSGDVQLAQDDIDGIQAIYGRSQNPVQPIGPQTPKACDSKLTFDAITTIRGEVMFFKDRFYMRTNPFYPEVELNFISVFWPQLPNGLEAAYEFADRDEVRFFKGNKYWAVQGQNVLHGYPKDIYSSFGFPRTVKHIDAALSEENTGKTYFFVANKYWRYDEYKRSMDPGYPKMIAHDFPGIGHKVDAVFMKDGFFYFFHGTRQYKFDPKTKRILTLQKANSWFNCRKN
Kind of assay: Inhibition of recombinant human MMP1 (Phe100 to Gln268 residues) using Ac-Pro-Leu-Gly-S-Leu-Leu-Gly-OEt as substrate after 1 hr measured at 1 min time interval for 30 mins by microplate photometric method. In a few lines: as §1

The test system of assay [3] is K562. Kind of assay: Induction of apoptosis in human K562 cells assessed as live cells at 5 uM after 48 hrs by Annexin V-FITC/propidium iodide staining based flow cytometry (reference value: 90.1%). The assay is classed as functional. Background: A flow cytometer gives signals particle by particle.
The target of assay [4] is MMP-2/MMP-9 (Homo sapiens) (UniProt P08253+P14780). Kind of assay: Selectivity ratio of IC50 for recombinant human MMP9 (Phe107 to Pro449 residues) expressed in Escherichia coli to IC50 for recombinant human MMP2 (Tyr110 to Asp452 residues).
Assay [5] has as its system K562. Kind of assay: Induction of apoptosis in human K562 cells assessed as live cells at 2.5 uM after 48 hrs by Annexin V-FITC/propidium iodide staining based flow cytometry (reference value: 90.1%). The assay is classed as functional.
The subject of assay [6] is K562. The assay can be described thus: Induction of apoptosis in human K562 cells assessed as early apoptotic cells at 2.5 uM after 48 hrs by Annexin V-FITC/propidium iodide staining based flow cytometry (reference value: 9.6%). It is filed as functional.
For assay [7], the system named is K562. Kind of assay: Induction of apoptosis in human K562 cells assessed as late apoptotic cells at 10 uM after 48 hrs by Annexin V-FITC/propidium iodide staining based flow cytometry (reference value: 0.3%). It is filed as functional.
Assay [8] relates to K562. The assay can be described thus: Anti-invasive activity against human K562 cells at 5 uM after 24 hrs by CyQuantGR dye based fluorimetric QCM EC matrix assay relative to control. It is filed as functional. The following applies: K562, 24 h. In a few lines:
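K562 cells (1X10^6 cells/ml) starved overnight in FBS-free medium, then placed in inserts in FBS-free medium with 5% BSA, with 5% FBS medium below as chemoattractant. Treated at 2.5, 5 and 10 μM in triplicate for 24 h alongside an untreated control. Invaded cells were detached, stained with CyQuantGR and read by fluorescence (ex 480/em 520 nm). Results given as % of control, mean ± SD.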

Assay [9] concerns A549. The assay can be described thus: Cytotoxicity against human A549 cells assessed as reduction in cell viability after 48 hrs by MTT assay. The assay is classed as functional, cell-based. The following applies: A549, 48 h. In a few lines:
(§2)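 A549, MDA-MB-231, K562, U937 and PBMC (PBMC from healthy donors) seeded at 1×10^3 cells/well and left 24 h, then exposed to compounds for 48 h at 37 °C, 5% CO2. Adherent lines were grown in DMEM, the others in RPMI-1640 with 10% heat-inactivated FBS. MTT read-out; viability expressed as % of untreated control. IC50 taken as the concentration giving 50% viability loss.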
(In general: Tetrazolium dyes change colour on reduction, which living cells bring about.)

Assay [10] concerns K562. Kind of assay: Induction of apoptosis in human K562 cells assessed as early apoptotic cells at 5 uM after 48 hrs by Annexin V-FITC/propidium iodide staining based flow cytometry (reference value: 9.6%). It is filed as functional.
The test system of assay [11] is U-937. Kind of assay: Cytotoxicity against human U937 cells assessed as reduction in cell viability after 48 hrs by MTT assay. It is filed as functional, cell-based. The following applies: U-937, 48 h. In a few lines: as §2
Assay [12] deals with K562. Kind of assay: Cell cycle arrest in human K562 cells assessed as accumulation at G2/M-phase at 5 uM after 48 hrs by propidium iodide staining based flow cytometry (reference value: 35.3%). The assay is classed as functional.
Assay [13] addresses 72 kDa type IV collagenase (Homo sapiens, UniProt P08253). The assay can be described thus: Inhibition of recombinant human MMP2 (Tyr110 to Asp452 residues) using Ac-Pro-Leu-Gly-S-Leu-Leu-Gly-OEt as substrate after 1 hr measured at 1 min time interval for 30 mins by microplate photometric method. In a few lines: as §1
The subject of assay [14] is K562. Kind of assay: Induction of apoptosis in human K562 cells assessed as live cells at 10 uM after 48 hrs by Annexin V-FITC/propidium iodide staining based flow cytometry (reference value: 90.1%). The assay is classed as functional.
Assay [15] has as its target Matrix metalloproteinase-14 (Homo sapiens, UniProt P50281). Kind of assay: Inhibition of recombinant human MMP14 (Tyr112 to Arg298 residues) expressed in Escherichia coli using Ac-Pro-Leu-Gly-S-Leu-Leu-Gly-OEt as substrate after 1 hr measured at 1 min time interval for 30 mins by microplate photometric method. In a few lines: as §1
The test system of assay [16] is K562. The assay can be described thus: Induction of apoptosis in human K562 cells assessed as necrotic cells at 10 uM after 48 hrs by Annexin V-FITC/propidium iodide staining based flow cytometry (reference value: 0%). It is filed as functional.
The test system of assay [17] is K562. The assay can be described thus: Cell cycle arrest in human K562 cells assessed as accumulation at G1/S-phase at 5 uM after 48 hrs by propidium iodide staining based flow cytometry (reference value: 21.8%). The assay is classed as functional.
The subject of assay [18] is K562. The assay can be described thus: Downregulation of MMP2 protein expression in human K562 cells up to 10 uM after 48 hrs by Western blot method. The assay is classed as functional, cell-based. In a few lines:
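K562 cells (~2×10^6) grown 48 h, then treated. Lysed on ice in Tris-HCl pH 7.5 buffer with CHAPS and glycerol. 50 µg protein run on 12% SDS-PAGE (15% for β-tubulin) and blotted to PVDF. Probed with anti-MMP-2 and anti-β-tubulin (1:1000) overnight at 4 °C, then ALKP secondary antibody and DAB development. Band intensity normalised to β-tubulin; mean ± SD.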

The subject of assay [19] is K562. Kind of assay: Downregulation of MMP2 protein expression in human K562 cells assessed as MMP2 positive population at 2.5 uM after 48 hrs by FITC staining based flow cytometry (reference value: 98.4%).
In assay [20] the test system is K562. Kind of assay: Cytotoxicity against human K562 cells assessed as reduction in cell viability after 48 hrs by MTT assay. The settings on record: K562, 48 h. The assay is classed as functional, cell-based. In a few lines:
as §2

Sequence of 72 kDa type IV collagenase (P08253 whole entry): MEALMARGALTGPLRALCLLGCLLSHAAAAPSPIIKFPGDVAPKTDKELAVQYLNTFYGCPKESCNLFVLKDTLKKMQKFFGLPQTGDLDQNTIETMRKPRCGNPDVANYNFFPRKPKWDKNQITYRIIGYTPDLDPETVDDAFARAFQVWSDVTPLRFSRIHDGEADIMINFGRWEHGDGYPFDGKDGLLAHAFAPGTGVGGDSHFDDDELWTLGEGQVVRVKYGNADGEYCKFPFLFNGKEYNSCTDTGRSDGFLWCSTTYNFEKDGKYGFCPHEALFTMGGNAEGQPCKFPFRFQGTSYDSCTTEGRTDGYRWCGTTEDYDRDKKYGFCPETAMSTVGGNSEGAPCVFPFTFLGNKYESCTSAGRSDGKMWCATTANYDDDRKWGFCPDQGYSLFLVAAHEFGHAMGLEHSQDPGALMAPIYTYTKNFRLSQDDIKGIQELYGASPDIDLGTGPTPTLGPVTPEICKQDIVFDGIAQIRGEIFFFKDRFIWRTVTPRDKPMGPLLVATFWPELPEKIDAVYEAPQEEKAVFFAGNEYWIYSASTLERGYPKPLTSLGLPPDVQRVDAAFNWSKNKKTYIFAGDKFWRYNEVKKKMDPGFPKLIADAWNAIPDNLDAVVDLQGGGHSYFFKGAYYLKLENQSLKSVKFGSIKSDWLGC
Sequence of Neutrophil collagenase (P22894 whole entry): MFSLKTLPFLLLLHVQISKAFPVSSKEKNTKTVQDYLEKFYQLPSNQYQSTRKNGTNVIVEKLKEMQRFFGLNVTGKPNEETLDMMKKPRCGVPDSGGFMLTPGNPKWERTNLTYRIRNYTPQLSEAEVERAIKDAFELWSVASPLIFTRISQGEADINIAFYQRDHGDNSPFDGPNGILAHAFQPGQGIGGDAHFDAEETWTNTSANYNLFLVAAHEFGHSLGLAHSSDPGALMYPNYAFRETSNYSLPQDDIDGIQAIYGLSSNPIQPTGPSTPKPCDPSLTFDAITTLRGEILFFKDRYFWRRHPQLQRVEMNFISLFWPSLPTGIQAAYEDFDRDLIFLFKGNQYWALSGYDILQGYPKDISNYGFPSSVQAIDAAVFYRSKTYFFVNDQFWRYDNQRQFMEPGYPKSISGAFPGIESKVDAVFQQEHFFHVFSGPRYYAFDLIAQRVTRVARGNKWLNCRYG

Consider `CCCCCNC(=O)CC[C@H](NS(=O)(=O)c1ccc([N+](=O)[O-])cc1)C(=O)O`, for which the IC50 was more than 500 µM in assay [1]; more than 500 µM in assay [2]; 206 µM in assay [9]; 32.1 µM in [11]; 4.8 µM in [13]; 436 µM in assay [15]. The IC50 in [20] came to 17.9 µM. Moreover, the Activity is 76% in assay [3]; 73.5% in assay [5]; 14.3% in assay [6]; 10.3% in [7]; 15.4% in assay [10]; 32.2% in assay [12]. In addition, the Activity in assay [14] was found to be 74%; in [16], 0.4%; in [17] it was 19.6%; in [19] it was 26.3%. Moreover, the Ratio IC50 in [4] worked out at 1.42. In addition, the inhibition at 5 µM in assay [8] was determined as 14.2%. For the same molecule, the result in [18] was Active.

The term IC50 denotes the concentration at which inhibition is half-maximal. As a reminder, the inhibition is the change of the read-out against control, counted positive when it falls. Higher therefore signals strong suppression.
